Bioassay records: PubChem BioAssay, The Scripps Research Institute Molecular Screening Center
Compounds with a hit are over-represented: about 4.6% of the library has one in this group of screens.
TAAR1 agonist = human TAAR1 agonists, primary screen, Fluo-8 calcium fluorescence, CHO RD-HGA16 cells | vehicle wells 0%, saturating PEA agonist 100% | Trace amine-associated receptor 1 (Homo sapiens), Q96RJ0 | AID 624467, 2012 | activation, % at 3 µM | 360,000 compounds, 0.99% hits;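 active = activation above the mean activation of all test compounds in the run plus 3 SD, cut at about 38% in these data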
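Assay system: CHO-derived RD-HGA16 cells with stable Gα16 and human TAAR1; timing: 17-24 h seeding, 75 min 37 °C dye, 30 min RT; read-out: % activation from peak over basal fluorescence ratio, DMSO-to-PEA scaled; measured by: kinetic Fluo-8 calcium fluorescence; benchmarks: low control DMSO, high control PEA (EC100); doses: 3 µM single concentration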
OX1R antag-1 = OX1R (HCRTR1) antagonists, primary screen, fluorescence, CHO/OX1R cells, Fluo-8 calcium, orexin A; Orexin/Hypocretin receptor type 1 (Homo sapiens), O43613; Fluo-8 calcium fluorescence; inhibition, % at 5 µM; 330,000 compounds, 0.43% hits; AID 434989, 2010;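 active = inhibition above its plate's threshold, mean inhibition of all tested compounds on the plate plus 3 SD, cut at about 37% in these data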
Target sequence (O43613 whole entry, looked up): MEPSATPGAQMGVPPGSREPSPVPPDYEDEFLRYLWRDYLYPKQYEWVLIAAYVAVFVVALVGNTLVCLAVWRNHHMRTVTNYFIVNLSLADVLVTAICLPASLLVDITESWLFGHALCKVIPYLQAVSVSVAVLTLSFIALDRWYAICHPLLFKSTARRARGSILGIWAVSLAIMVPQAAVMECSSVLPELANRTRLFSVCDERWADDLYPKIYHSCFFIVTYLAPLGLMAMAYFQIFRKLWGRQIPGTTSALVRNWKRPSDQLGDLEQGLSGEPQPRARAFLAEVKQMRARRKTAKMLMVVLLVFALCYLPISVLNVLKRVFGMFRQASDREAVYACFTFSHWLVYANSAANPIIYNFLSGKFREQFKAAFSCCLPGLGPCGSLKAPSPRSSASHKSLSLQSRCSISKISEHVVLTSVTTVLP
CHO parental Ca = ATP-evoked calcium signal inhibitors, parental CHO, primary screen, counter-screen for OX1R antagonist project, cell-based, fluorescence, Fluo-8 calcium dye | parental CHO-K1, ATP-induced calcium, Fluo-8 fluorescence | inhibition, % at 5.6 µM | 330,000 compounds, 0.63% hits | AID 463079, 2010;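 active = inhibition above that plate's mean sample inhibition plus 3 SD, cut at about 26% in these data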
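Material: parental CHO cells / Compound: single nominal dose of 5.6 µM per compound / Signal: Fluo-8 fluorescence / Replicates: singlicate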
TAAR1 antag = human TAAR1 antagonists, primary screen, Fluo-8 calcium fluorescence, CHO RD-HGA16 cells; antagonist; inhibition, % at 3 µM; 360,000 compounds, 1.5% hits; AID 624466, 2012;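 active = inhibition above a per-plate cutoff, the mean inhibition of test compounds on that plate plus 3 SD, cut at about 49% in these data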
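Assay system: RD-HGA16 CHO cells with stable hTAAR1 and Gα16 / Reagent: EC80 β-phenethylamine stimulus / Doses: 3 µM, single point / Timing: dye loading 75 min at 37 °C, then 30 min room temperature / Measured by: Fluo-8 intracellular calcium dye fluorescence, real-time kinetic reads / Controls: vehicle wells and EC80 agonist wells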
GPR7 antag = GPR7 receptor antagonists, primary screen, cell-based, fluorescence, single concentration. Neuropeptides B/W receptor type 1 (Homo sapiens), P48145. GPR7-expressing cells, fluorescence antagonist assay. inhibition, % at 4.4 µM. 290,000 compounds, 1.1% hits. AID 1861, 2009; in the data active = inhibition above about 16%, passing the limit was not always enough;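 note: cells stimulated with the agonist NPW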
Target sequence (P48145 whole entry, looked up): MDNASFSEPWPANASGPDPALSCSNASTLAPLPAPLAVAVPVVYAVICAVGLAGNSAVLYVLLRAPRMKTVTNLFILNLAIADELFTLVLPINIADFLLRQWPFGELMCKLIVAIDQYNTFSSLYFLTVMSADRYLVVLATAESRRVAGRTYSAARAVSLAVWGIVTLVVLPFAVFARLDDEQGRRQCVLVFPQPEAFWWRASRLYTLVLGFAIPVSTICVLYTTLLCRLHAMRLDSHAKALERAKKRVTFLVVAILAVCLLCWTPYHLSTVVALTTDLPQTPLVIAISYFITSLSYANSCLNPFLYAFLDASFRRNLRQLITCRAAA
OX1R antag-2 = antagonists of human orexin 1 receptor (OX1R); AID 485270, 2010; 330,000 compounds, 1.8% hits; inhibition, % at 6.6 µM; OX1R-expressing cells, FRET antagonist read-out; Orexin/Hypocretin receptor type 1 (Homo sapiens), O43613; in the data active = inhibition mostly above about 38%, no sharp cut-off; inactive = mostly below about 40%
Each line names hits and unclear results; the compound was inactive in the other large screens.

Cc1cc(C)c(C#N)c(SCc2[nH]nc3c2C(c2ccc(F)cc2)C(C#N)=C(N)O3)n1 (stereo unspecified)	OX1R antag-2 75
Nc1ncnc(Sc2ccccc2)c1[N+](=O)[O-]	OX1R antag-2 46.4
COc1cc(CN2C(=O)C(CCc3ccccc3)ON=C2c2cnccn2)cc(OC)c1 (stereo unspecified)	TAAR1 antag 50 (no result: OX1R antag-1, CHO parental Ca, GPR7 antag, OX1R antag-2)
O=C(COc1ccccc1)N/N=C/c1ccc([N+](=O)[O-])o1	none
CN(C)c1ccc(/C=C(\C#N)C(=O)OCC(=O)N(C)C2CCS(=O)(=O)C2)cc1 (stereo unspecified)	OX1R antag-2 35 (no result: GPR7 antag)
CCc1ccc(-c2nc(CN3CCC(C(=O)N4CCN(c5ccccc5)CC4)CC3)c(C)o2)cc1	GPR7 antag 23.4
COC(/C(=N/O)c1ccc(Cl)cc1)c1ccccc1 (stereo unspecified)	CHO parental Ca 60
O=C(COC(=O)c1cc[n+]([O-])cc1)Nc1cc([N+](=O)[O-])ccc1Cl	OX1R antag-2 57 (no result: GPR7 antag)
Cn1c(O)c(N=NC(=O)CNC(=O)c2cccnc2)c2ccccc21	OX1R antag-2 43
C/C(=N\Nc1ccc([N+](=O)[O-])cc1)c1cccc(N)c1	none
CCn1c(SCc2cccnc2)nnc1-c1c[nH]c2ccccc12	none
Cc1ccccc1OCC(O)Cn1c2ccccc2c2ccccc21 (stereo unspecified)	none
Cc1nnc(C)n1N1C(=O)c2cccc3cccc(c23)C1=O	none
COc1ccc(N(CC(=O)NCc2ccccc2)S(=O)(=O)c2c(C)noc2C)cc1	none
Cn1c(-c2ccc([N+](=O)[O-])cc2)nc2ccccc21	OX1R antag-2 51
CCc1ccc(OC(C)C(=O)Nc2ccc(S(=O)(=O)Nc3nccs3)cc2)cc1 (stereo unspecified)	TAAR1 agonist 45.3, TAAR1 antag 54.9
CN(C)Cc1cn(CC[C@@H]2CC[C@@H](NC(=O)Nc3ccccc3F)[C@@H](CO)O2)nn1	none (no result: OX1R antag-1, CHO parental Ca, GPR7 antag, OX1R antag-2)
CCN1C(=O)[C@H]2[C@@H](c3ccc(C)cc3)N3C(=O)N(c4cccc(F)c4)C(=O)[C@@]3(Cc3ccc(Cl)cc3)[C@H]2C1=O	OX1R antag-2 55.8 (no result: GPR7 antag)
CCOC(=O)c1ccc(NC(=O)Cn2nnc(-c3ccccc3F)n2)cc1	none
COc1c(OC)c(O)c2c(=O)c(O)c(-c3ccccc3)oc2c1OC	OX1R antag-2 57
CN(C)c1ccc(N=Nc2ccccc2C(=O)OCC(=O)N(C)c2ccccc2)cc1	CHO parental Ca 34, TAAR1 antag 62
CCOC(=O)c1c(N=CN(C)C)c(C#N)n2c1CCC2	none
O=[N+]([O-])c1ccc(Cl)cc1Sc1nc2ccccc2o1	none
O=C(NCCCCc1ccccc1)c1ccccc1F	none
N=c1c(C(=O)NCC2CCCO2)cc2c(=O)n3ccccc3nc2n1Cc1ccc(F)cc1 (stereo unspecified)	OX1R antag-2 54.5
O=C(CSCC(=O)NC1CC1)Nc1ccc2ccccc2c1	GPR7 antag 20.0 (no result: OX1R antag-1, CHO parental Ca, OX1R antag-2)
Cc1cc2c(NCCc3ccccc3)ncnc2s1	OX1R antag-1 48.7, CHO parental Ca 63.8, OX1R antag-2 53.9
O=C(NC1CCCCC1)Oc1cc2oc(=O)sc2cc1Br	none
O=C(COc1cccc(NC(=O)c2cccc([N+](=O)[O-])c2)c1)c1ccc(Br)cc1	TAAR1 antag 83
C=CCNC(=S)N/N=C(\C)c1ccccn1	CHO parental Ca 29.3
COc1ccccc1C(=O)NCC(=O)OCC(=O)Nc1cccc(S(=O)(=O)N(C)C)c1	none
Cc1sc2ncnc(N3CCC(C(=O)N(C)CC(=O)Nc4ccc(Cl)c(C(F)(F)F)c4)CC3)c2c1C	none (no result: GPR7 antag)
Cc1ccc2c(c1)N(C(=O)CCC(=O)NC1CCC(C)CC1)CCO2 (stereo unspecified)	OX1R antag-2 42.9
COc1ccc(CNC(=O)CSc2nc(SC)ns2)cc1	CHO parental Ca 98.3
CCC(c1nnnn1C(C)(C)C)N1CCN(C2CCCC2)CC1 (stereo unspecified)	none
CCOCC(O)CNc1ccccc1 (stereo unspecified)	none
O=C(O)C(Oc1ccc2c(-c3ccccc3)cc(=O)oc2c1)c1ccccc1 (stereo unspecified)	none
CC(C)OCC(O)CN1CCC(Cc2ccccc2)CC1 (stereo unspecified)	none
NC(=O)CC(NC(=O)c1cccc(Br)c1)c1ccc(NCC2CC2)c([N+](=O)[O-])c1 (stereo unspecified)	none
CN(C)c1c(-c2ccccc2)cc(-c2ccccc2)[nH]c1=O	none (no result: OX1R antag-1, CHO parental Ca, OX1R antag-2)
Cc1ccc(S(=O)(=O)/N=C2/C=C(Sc3ncn[nH]3)C(=O)c3ccccc32)cc1	OX1R antag-2 59 (no result: TAAR1 agonist, TAAR1 antag)
O=C(CSc1n[nH]c(-c2ccncc2)n1)Nc1ccc(Cl)cc1	none
CCOc1ccccc1NC(=O)CCSc1nc2n[nH]c(C)c2c(=N)n1-c1ccccc1Cl	OX1R antag-2 53
O=C1C(Cl)=C(NCCN2CCOCC2)C(=O)c2ccccc21	OX1R antag-2 61
O=C(C(c1ccccc1)c1ccccc1)N1CCN(Cc2ccco2)CC1	none
c1cncc(-c2nc(NCc3ccc4c(c3)OCO4)c3ccccc3n2)c1	none
COc1cc(/C=N/Nc2nncn2/N=C/c2ccc(O)c(OC)c2)ccc1O	OX1R antag-2 68
COc1cc(Cl)c(S(=O)(=O)N2CC(C)OC(C)C2)cc1Cl (stereo unspecified)	none
O=C(Nc1ccc(N2CCN(C(=O)c3ccccc3)CC2)cc1)c1ccc2c(c1)OCO2	none
Cc1cccc(OCC(O)CN2CCc3ccccc3C2)c1 (stereo unspecified)	none
O=c1[nH]c(/C=C\c2ccc(O)c(Cl)c2)nc(O)c1[N+](=O)[O-]	OX1R antag-2 51
CC1CCC(C(C)C)C(OC(=O)COC(=O)c2cccn2C)C1 (stereo unspecified)	none
COc1ccccc1/C=C1\SC(=S)N(N2C(=O)CCCC2=O)C1=O	none
Cc1[nH]c2ccccc2c1/C=N/NC(=O)c1cc(C(C)(C)C)[nH]n1	OX1R antag-2 38.1
CC(C)(C)C1CCC(CN2C(Nc3ccccc3)=NC[C@@H]2Cc2ccccc2)CC1 (stereo partly specified)	TAAR1 agonist 73.9 (no result: GPR7 antag)
COc1ccc(Cl)cc1NS(=O)(=O)c1c(C)[nH]c(C)c1C(=O)N1CCCCC1	OX1R antag-2 48.8
COc1cccc(-n2cnc3cccc(N)c32)c1	none
COc1ccccc1C(=O)Nc1ccc2c3c(cccc13)CC2	OX1R antag-2 61
CCOC(=O)c1c2ccc(OCC(=O)N/N=C/c3ccccc3C(F)(F)F)cc2n2ccccc12	none (no result: TAAR1 agonist, OX1R antag-1, CHO parental Ca, TAAR1 antag, OX1R antag-2)
CN(Cc1nc2ccccc2c(=O)[nH]1)C(=O)c1ccccc1OCc1ccc(Cl)cc1	OX1R antag-2 56 (no result: GPR7 antag)
